# Assay results as given in ChEMBL document CHEMBL3272171, “Tyrosylated analogues of somatostatin” (J Med Chem, 1976).
# Bridge positions count the residues as written; N and C are the ends. Square brackets hold non-standard residues; d marks the D form. Peptide text beside a SMILES is read from it.
# Experiments:
# [1] = Inhibition of growth hormone spontaneous secretion in rat anterior pituitary cells assessed as hormone level by radioimmunoassay relative to somatostatin; assay type: functional, Pituitary gland cell; set-up: scale not given: the % may be the effect or the level left
# Rattus norvegicus [2] = assay: Inhibition of insulin secretion in jugular vein dosed rat assessed as assessed as hormone level using blood sample from hepatic portal vein by radioimmunoassay relative to somatostatin; assay type: functional; set-up: scale not given: the % may be the effect or the level left
# Outline: (§1)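 Rats under ether anaesthesia received test samples by jugular vein injection. Blood was drawn from the hepatic portal vein, and hormone levels were measured by specific radioimmunoassay. Six rats per point. Potency was derived from four-point bioassays with somatostatin as reference standard, with log dose-response parallelism checked.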
# [3] = Partition coefficient, K of the compound using system BAW at 4:1:5 ratio; assay type: physicochemical
# [4] = Retardation factor of the compound using 2.5% pyridine, 5% 1-butanol and 90% water at pH 4.7 buffer relative to lysine and alanine by ninhydrin spray
# Rattus norvegicus [5] = assay: Inhibition of glucagon secretion in jugular vein dosed rat assessed using blood sample from hepatic portal vein assessed as hormone level by radioimmunoassay relative to somatostatin; assay type: functional; set-up: scale not given: the % may be the effect or the level left; outline: as §1
K [3],Rf [4],SMILES,Activity [1] [%],Activity (Rattus norvegicus [2]) [%],Activity (Rattus norvegicus [5]) [%]
0.23,0.38,C[C@H](N)C(=O)NCC(=O)N[C@H]1CSSC[C@@H](C(=O)O)NC(=O)[C@H](CO)NC(=O)[C@H]([C@@H](C)O)NC(=O)[C@H](Cc2ccccc2)NC(=O)[C@H]([C@@H](C)O)NC(=O)[C@H](CCCCN)NC(=O)[C@H](Cc2c[nH]c3ccccc23)NC(=O)[C@H](Cc2ccccc2)NC(=O)[C@H](Cc2ccc(O)cc2)NC(=O)[C@H](CC(N)=O)NC(=O)[C@H](CCCCN)NC1=O (H-AGCKNYFWKTFTSC-OH; disulfide 3-14),29,12,14
0.23,0.44,C[C@H](N)C(=O)NCC(=O)N[C@H]1CSSC[C@@H](C(=O)O)NC(=O)[C@H](CO)NC(=O)[C@H]([C@@H](C)O)NC(=O)[C@H](Cc2ccccc2)NC(=O)[C@H]([C@@H](C)O)NC(=O)[C@H](CCCCN)NC(=O)[C@H](Cc2c[nH]c3ccccc23)NC(=O)[C@H](Cc2ccc(O)cc2)NC(=O)[C@H](Cc2ccccc2)NC(=O)[C@H](CC(N)=O)NC(=O)[C@H](CCCCN)NC1=O (H-AGCKNFYWKTFTSC-OH; disulfide 3-14),108,75,109
0.24,0.45,C[C@H](N)C(=O)NCC(=O)N[C@H]1CSSC[C@@H](C(=O)O)NC(=O)[C@H](CO)NC(=O)[C@H]([C@@H](C)O)NC(=O)[C@H](Cc2ccc(O)cc2)NC(=O)[C@H]([C@@H](C)O)NC(=O)[C@H](CCCCN)NC(=O)[C@H](Cc2c[nH]c3ccccc23)NC(=O)[C@H](Cc2ccccc2)NC(=O)[C@H](Cc2ccccc2)NC(=O)[C@H](CC(N)=O)NC(=O)[C@H](CCCCN)NC1=O (H-AGCKNFFWKTYTSC-OH; disulfide 3-14),65,252,65

# Further lines, the compound ahead of its results:
SMILES,K [3],Rf [4],Activity [1] [%],Activity (Rattus norvegicus [2]) [%],Activity (Rattus norvegicus [5]) [%]
C[C@@H](O)[C@@H]1NC(=O)[C@H](Cc2ccccc2)NC(=O)[C@H]([C@@H](C)O)NC(=O)[C@H](CCCCN)NC(=O)[C@@H](Cc2c[nH]c3ccccc23)NC(=O)[C@H](Cc2ccccc2)NC(=O)[C@H](Cc2ccccc2)NC(=O)[C@H](CC(N)=O)NC(=O)[C@H](CCCCN)NC(=O)[C@@H](NC(=O)CNC(=O)[C@@H](N)Cc2ccc(O)cc2)CSSC[C@@H](C(=O)O)NC(=O)[C@H](CO)NC1=O,0.34,0.38,400,659,–
C[C@H](N)C(=O)NCC(=O)N[C@H]1CSSC[C@@H](C(=O)O)NC(=O)[C@H](CO)NC(=O)[C@H]([C@@H](C)O)NC(=O)[C@H](Cc2ccccc2)NC(=O)[C@H]([C@@H](C)O)NC(=O)[C@H](CCCCN)NC(=O)[C@H](Cc2c[nH]c3ccccc23)NC(=O)[C@H](Cc2ccccc2)NC(=O)[C@H](Cc2ccccc2)NC(=O)[C@H](CC(N)=O)NC(=O)[C@H](CCCCN)NC1=O [SOMATOSTATIN],–,0.43,–,–,–
C[C@H](N)C(=O)NCC(=O)N[C@H]1CSSC[C@@H](C(=O)O)NC(=O)[C@H](CO)NC(=O)[C@H]([C@@H](C)O)NC(=O)[C@H](Cc2ccccc2)NC(=O)[C@H]([C@@H](C)O)NC(=O)[C@H](CCCCN)NC(=O)[C@@H](Cc2ccc(O)cc2)NC(=O)[C@H](Cc2ccccc2)NC(=O)[C@H](Cc2ccccc2)NC(=O)[C@H](CC(N)=O)NC(=O)[C@H](CCCCN)NC1=O (H-AGCKNFF[dY]KTFTSC-OH; disulfide 3-14),0.24,0.41,10,28,<10
C[C@@H](O)[C@@H]1NC(=O)[C@H](Cc2ccccc2)NC(=O)[C@H]([C@@H](C)O)NC(=O)[C@H](CCCCN)NC(=O)[C@H](Cc2c[nH]c3ccccc23)NC(=O)[C@H](Cc2ccccc2)NC(=O)[C@H](Cc2ccccc2)NC(=O)[C@H](CC(N)=O)NC(=O)[C@H](CCCCN)NC(=O)[C@@H](NC(=O)CNC(=O)[C@@H](N)Cc2ccc(O)cc2)CSSC[C@@H](C(=O)O)NC(=O)[C@H](CO)NC1=O,0.41,0.33,116,70,78
